Activity calls are given as the source filed them. The rule behind the calls is not given here.
Assays:
[1] = biological target: T1, Probable periplasmic serine endoprotease DegP-like (Chlamydia trachomatis, UniProt P18584); test: Inhibition of recombinant ctHtrA serine protease using MeOCoum-ENLHLPLPI1F-D as substrate pretreated for 10 min followed by substrate addition and measured after 30 minutes
T1 sequence (P18584 whole entry): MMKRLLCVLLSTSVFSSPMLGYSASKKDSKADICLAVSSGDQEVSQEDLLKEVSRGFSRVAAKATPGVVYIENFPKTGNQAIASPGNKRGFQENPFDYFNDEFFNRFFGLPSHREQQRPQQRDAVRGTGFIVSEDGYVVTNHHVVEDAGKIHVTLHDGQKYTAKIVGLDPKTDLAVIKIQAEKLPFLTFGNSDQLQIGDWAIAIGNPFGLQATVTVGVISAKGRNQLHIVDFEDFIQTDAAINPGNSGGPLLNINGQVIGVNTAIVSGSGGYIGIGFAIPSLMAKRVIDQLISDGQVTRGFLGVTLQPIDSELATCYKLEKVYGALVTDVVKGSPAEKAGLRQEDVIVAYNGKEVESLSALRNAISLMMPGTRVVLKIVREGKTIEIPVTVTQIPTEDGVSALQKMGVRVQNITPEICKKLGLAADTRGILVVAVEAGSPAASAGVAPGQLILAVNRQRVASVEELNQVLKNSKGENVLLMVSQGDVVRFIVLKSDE
Summary of the method: (§1)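 Recombinant CtHtrA was tested against a six-dose inhibitor series in 50 mM Tris, 20 mM MgCl₂, pH 7.0. Plates were shaken before each of multiple reads per well. Each dose was run in triplicate, with a JO146 dose series (n=3) and DMSO controls (n=6). Relative inhibition is IC50(JO146)/IC50(compound), because IC50 varied between batches.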

Neutrophil elastase = biological target: T2, Neutrophil elastase (Homo sapiens, UniProt P08246); test: Inhibition of human neutrophil elastase using methoxysuccinyl-Ala-Ala-Pro-Val-pNA as substrate incubated for 15 min
T2 sequence (P08246 whole entry): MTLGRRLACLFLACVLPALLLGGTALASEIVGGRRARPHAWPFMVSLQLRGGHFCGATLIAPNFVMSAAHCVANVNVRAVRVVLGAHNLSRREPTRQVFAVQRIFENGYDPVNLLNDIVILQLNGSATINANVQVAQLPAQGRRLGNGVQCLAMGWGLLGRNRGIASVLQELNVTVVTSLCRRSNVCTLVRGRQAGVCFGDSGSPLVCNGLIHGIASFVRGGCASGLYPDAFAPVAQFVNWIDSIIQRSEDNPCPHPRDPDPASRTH

[2] = biological target: T3, Probable periplasmic serine endoprotease DegP-like (Chlamydia trachomatis) (UniProt P18584); test: Ratio of JO146 IC50 to test compound IC50 for inhibition of recombinant ctHtrA serine protease using Me0Coum-ENLHLPLPI1F-D as substrate pretreated for 10 minutes followed by substrate addition and measured after 30 minutes; summary of the method: as §1
T3 sequence (whole entry): T1 sequence (P18584 whole entry)

Chlamydia trachomatis [3] = test: Antibacterial activity against Chlamydia trachomatis D (D/UW-3/Cx; CtD) infected in HEp-2 cells assessed as log reduction in infectivity unit at 25 uM measured after 44 hrs; assay type: functional
Summary of the method: (§2)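 C. trachomatis D was grown in HEp-2 cells and C. pecorum G in McCoy B cells, in high-glucose DMEM with 10% heat-inactivated FCS, 4 mM alanyl-glutamine, streptomycin and gentamicin. Cells were seeded at 20,000/well 24 h before infection, at MOI 12 (CtD) or MOI 4 (CpG). Infection was synchronised by centrifugation at 500×g, 28 °C, 30 min. Dose series added 16 h PI, with 1% DMSO and media controls. Read-out was IFU/mL; n=3.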

Chlamydia pecorum [4] = test: Antibacterial activity against Chlamydia pecorum G (MC/MarsBar;CpG) infected in McCoy B cells assessed as log reduction in infectivity unit at 25 uM measured after 44 hrs; assay type: functional, organism-based; conditions: VR629 G (MC/MarsBar;CpG); summary of the method: as §2
HEp-2 [5] = test: Cytotoxicity against human HEp-2 cells assessed as reduction in MTS absorbance at 100 uM by MTS assay; assay type: cell-based; parameters: scale not given: the % may be the effect or the level left; conditions: hep-2, 100 µM
Summary of the method: (§3)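 HEp-2 cells were seeded at 5000/well and treated 24 h later with compound (two doses) alongside 1% DMSO and media controls, in triplicate. After 24 h treatment, medium was replaced with fresh supplemented DMEM. MTS/PMS was added for 4 h and absorbance read at 490 nm. Results are expressed as % MTS reduction relative to 1% DMSO-treated cells.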

Pseudomonas aeruginosa = test: Antibacterial activity against Pseudomonas aeruginosa assessed as growth inhibition at 50 uM; assay type: functional, organism-based
Summary of the method: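 P. aeruginosa PAO1 was grown overnight in fluorescent broth (pH 7.0) at 37 °C with shaking, diluted 1/1000 with added MgSO₄, and given compound at 50 or 100 µM final. DMSO controls were 0.5% or 1%. OD600 and fluorescence (ex 405/em 460 nm) were read every 15 min for 24 or 48 h. Pyoverdine was quantified as area under the curve.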

Staphylococcus aureus = test: Antibacterial activity against Staphylococcus aureus assessed as growth inhibition at 50 uM; assay type: functional, organism-based
Summary of the method: (§4)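 Broth microdilution MIC in cation-adjusted Mueller Hinton broth. Compound was 2-fold serially diluted from 32 µg/mL (approx. 50 µM) to 0.015 µg/mL. The inoculum was about 5×10⁵ CFU/mL from overnight cultures. Plates were incubated at 37 °C with shaking for 24 h. MIC was the lowest concentration without growth; technical triplicate.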

Escherichia coli = test: Antibacterial activity against Escherichia coli assessed as growth inhibition at 50 uM; assay type: functional, organism-based; summary of the method: as §4
HEp-2 [6] = test: Cytotoxicity against human HEp-2 cells assessed as decrease in cell integrity at 25 uM by LDH assay; assay type: cell-based; parameters: scale not given: the % may be the effect or the level left; conditions: hep-2, 25 µM
Summary of the method: (§5)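 HEp-2 cells were seeded at 5000/well and treated 24 h later at two doses, with 1% DMSO and media-only controls, in triplicate, for 8 h. Maximum-release wells were lysed with 0.8% Triton X-100 45 min before supernatant collection. Supernatant was incubated with CytoTox reagent for 30 min, then stop solution, and read at A490. Extracellular LDH is given as % of maximum release.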

HEp-2 [7] = test: Cytotoxicity against human HEp-2 cells assessed as reduction in MTS absorbance at 25 uM by MTS assay; assay type: cell-based; conditions: hep-2, 25 µM; summary of the method: as §3
Chlamydia trachomatis [8] = test: Antibacterial activity against Chlamydia trachomatis D (D/UW-3/Cx; CtD) infected in HEp-2 cells assessed as reduction in bacterial titer at 50 to 100 uM measured after 44 hrs; assay type: functional, organism-based; conditions: dose 50-100 µM; summary of the method: as §2
Chlamydia pecorum [9] = test: Antibacterial activity against Chlamydia pecorum G (MC/MarsBar;CpG) infected in McCoy B cells assessed as reduction in bacterial titer at 50 to 100 uM measured after 44 hrs; assay type: functional, organism-based; conditions: VR629 G (MC/MarsBar;CpG), dose 50-100 µM; summary of the method: as §2
HEp-2 [10] = test: Cytotoxicity against human HEp-2 cells assessed as decrease in cell integrity at 100 uM by LDH assay; assay type: cell-based; parameters: scale not given: the % may be the effect or the level left; conditions: hep-2, 100 µM; summary of the method: as §5

SMILES: CC(C)C(NC(=O)[C@@H]1CCCN1C(=O)[C@@H](NC(=O)OC(C)(C)C)C(C)C)P(=O)(Oc1ccccc1)Oc1ccccc1 (some centres not stated)
- IC50 [1]: 12.5 µM
- IC50 (Neutrophil elastase): 1.15 µM
- Ratio IC50 [2]: 1
- Activity (Chlamydia trachomatis [3]): Active
- Activity (Chlamydia pecorum [4]): Active
- Activity (HEp-2 [5]): <= 25%
- Activity (Pseudomonas aeruginosa): inactive
- Activity (Staphylococcus aureus): inactive
- Activity (Escherichia coli): inactive
- Activity (HEp-2 [6]): <= 3.4%

SMILES: CC(C)C(NC(=O)[C@@H]1CCCN1C(=O)[C@@H](NC(=O)OCc1ccccc1)C(C)(C)C)P(=O)(Oc1ccccc1)Oc1ccccc1 (some centres not stated)
- Activity (HEp-2 [5]): Toxic
- Activity (HEp-2 [7]): Non-Toxic
- Activity (HEp-2 [6]): <= 3.4%

SMILES: CCC(C)C(NC(=O)[C@@H]1CCCN1C(=O)[C@@H](NC(=O)C(C)(C)C)C(C)(C)C)P(=O)(Oc1ccccc1)Oc1ccccc1 (some centres not stated)
- Activity (Chlamydia trachomatis [3]): Active
- Activity (Chlamydia pecorum [4]): Active
- Activity (HEp-2 [5]): Toxic
- Activity (HEp-2 [7]): Non-Toxic
- Activity (HEp-2 [6]): <= 3.4%

SMILES: CC(C)C(NC(=O)C(C)n1cccc(NC(=O)OC(C)(C)C)c1=O)P(=O)(Oc1ccccc1)Oc1ccccc1 (configuration not stated)
- Activity (Chlamydia trachomatis [3]): Active
- Activity (Chlamydia pecorum [4]): Active
- Activity (HEp-2 [5]): <= 25%
- Activity (Chlamydia trachomatis [8]): Active
- Activity (Chlamydia pecorum [9]): Active

SMILES: CCC(C)C(NC(=O)C(C)n1cccc(NC(=O)OC(C)(C)C)c1=O)P(=O)(Oc1ccccc1)Oc1ccccc1 (configuration not stated)
- IC50 [1]: 128 µM
- Activity (Chlamydia trachomatis [3]): Active
- Activity (Chlamydia pecorum [4]): Active
- Activity (HEp-2 [5]): <= 25%
- Activity (HEp-2 [10]): < 10%

SMILES: CC(C)C(NC(=O)Cn1cccc(NC(=O)Oc2ccccc2)c1=O)P(=O)(Oc1ccccc1)Oc1ccccc1 (configuration not stated)
- Activity (Chlamydia trachomatis [3]): Active
- Activity (Chlamydia pecorum [4]): Active
- Activity (HEp-2 [5]): <= 25%
- Activity (Chlamydia trachomatis [8]): Active
- Activity (Chlamydia pecorum [9]): Active

SMILES: CCC(C)C(NC(=O)[C@@H]1CCCN1C(=O)[C@@H](NC(=O)OC(C)(C)C)C(C)(C)C)P(=O)(Oc1ccccc1)Oc1ccccc1 (some centres not stated)
- IC50 [1]: 10.3 µM
- IC50 (Neutrophil elastase): 13.5 µM
- Ratio IC50 [2]: 1.22
- Activity (Pseudomonas aeruginosa): inactive
- Activity (Staphylococcus aureus): inactive
- Activity (Escherichia coli): inactive
- Activity (HEp-2 [6]): <= 3.4%

SMILES: CCC(C)C(NC(=O)C(C)n1cccc(NC(=O)Oc2ccccc2)c1=O)P(=O)(Oc1ccccc1)Oc1ccccc1 (configuration not stated)
- IC50 [1]: 19.8 µM
- Activity (Chlamydia trachomatis [3]): Active
- Activity (Chlamydia pecorum [4]): Active
- Activity (HEp-2 [5]): <= 25%

SMILES: CCC(C)C(NC(=O)Cn1cccc(NC(=O)Oc2ccccc2)c1=O)P(=O)(Oc1ccccc1)Oc1ccccc1 (configuration not stated)
- Activity (Chlamydia trachomatis [3]): Active
- Activity (Chlamydia pecorum [4]): Active
- Activity (HEp-2 [5]): <= 25%

SMILES: CCC(C)C(NC(=O)[C@@H]1CCCN1C(=O)[C@@H](NC(=O)NC(C)(C)C)C(C)(C)C)P(=O)(Oc1ccccc1)Oc1ccccc1 (some centres not stated)
- Activity (HEp-2 [5]): Toxic
- Activity (HEp-2 [7]): Non-Toxic
- Activity (HEp-2 [6]): <= 3.4%

SMILES: CCC(C)C(NC(=O)[C@@H]1CCCN1C(=O)[C@@H](NC(=O)OCc1ccccc1)C(C)(C)C)P(=O)(Oc1ccccc1)Oc1ccccc1 (some centres not stated)
- IC50 [1]: 24.9 µM
- Activity (HEp-2 [5]): Toxic
- Activity (Chlamydia trachomatis [8]): Active
- Activity (Chlamydia pecorum [9]): Active
- Activity (HEp-2 [7]): Non-Toxic
- Activity (HEp-2 [6]): <= 3.4%

SMILES: CC(C)C(NC(=O)C(C)n1cccc(NC(=O)Oc2ccccc2)c1=O)P(=O)(Oc1ccccc1)Oc1ccccc1 (configuration not stated)
- IC50 [1]: 41.8 µM
- Activity (Chlamydia trachomatis [3]): Active
- Activity (Chlamydia pecorum [4]): Active
- Activity (HEp-2 [5]): <= 25%
- Activity (Chlamydia trachomatis [8]): Active
- Activity (Chlamydia pecorum [9]): Active

SMILES: CC(C)C(NC(=O)[C@@H]1CCCN1C(=O)[C@@H](NC(=O)NC(C)(C)C)C(C)(C)C)P(=O)(Oc1ccccc1)Oc1ccccc1 (some centres not stated)
- Activity (HEp-2 [5]): Toxic
- Activity (HEp-2 [7]): Non-Toxic
- Activity (HEp-2 [6]): <= 3.4%

SMILES: CC(C)C(NC(=O)[C@@H]1CCCN1C(=O)[C@@H](NC(=O)OC(C)(C)C)C(C)(C)C)P(=O)(Oc1ccccc1)Oc1ccccc1 (some centres not stated)
- IC50 [1]: 9.3 µM
- IC50 (Neutrophil elastase): 3.02 µM
- Ratio IC50 [2]: 1.34
- Activity (Pseudomonas aeruginosa): inactive
- Activity (Staphylococcus aureus): inactive
- Activity (Escherichia coli): inactive
- Activity (HEp-2 [6]): <= 3.4%

— ChEMBL document CHEMBL4840314, “Optimization of peptide-based inhibitors targeting the HtrA serine protease in Chlamydia: Design, synthesis and biological evaluation of pyridone-based and N-Capping group-modified analogues” (Eur J Med Chem, 2021)
